# High-throughput results: PubChem BioAssay, The Scripps Research Institute Molecular Screening Center
# In the library only some 2% were active in any assay of this set; here they are far more common.
# ABHD4 inh: ABHD4 (mouse) inhibition, primary FP screen. Q8VD66. purified mABHD4, FP-Rh probe fluorescence polarization. inhibition, % at 8.92 µM. 0.54% of 370,000 active;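 active = inhibition exceeding the mean over every tested compound plus 3 SD, cut at about 30% in these data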
# Target sequence (Q8VD66 whole entry, looked up): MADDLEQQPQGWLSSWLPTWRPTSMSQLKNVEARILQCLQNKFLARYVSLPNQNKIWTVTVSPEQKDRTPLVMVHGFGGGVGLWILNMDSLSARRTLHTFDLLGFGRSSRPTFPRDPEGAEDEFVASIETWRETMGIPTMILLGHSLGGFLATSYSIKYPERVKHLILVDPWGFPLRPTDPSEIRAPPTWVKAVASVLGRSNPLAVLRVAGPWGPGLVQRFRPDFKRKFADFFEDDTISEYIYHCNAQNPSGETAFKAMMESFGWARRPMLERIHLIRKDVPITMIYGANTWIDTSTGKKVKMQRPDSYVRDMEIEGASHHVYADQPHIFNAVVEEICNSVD
#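 Assay system: mouse ABHD4 enzyme, wild type / Also added: fluorescent activity-based probe FP-Rh / Doses: single nominal dose of 8.92 µM, 0.89% DMSO final / Timing: 45 min compound pre-incubation plus 60 min probe step, 25 °C / Signal: FP readout, ex 525 nm / em 598 nm / Control set: S159A mutant/DMSO as 100%, compound-well median as 0%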
# TCR-CD3 inh: inhibitors of human TCR-CD3 interaction; TAMRA-labeled TCR probe fluorescence, biochemical; inhibition, % at 9.4 µM; 0.37% of 360,000 active; AID 651800; in the data active = inhibition above about 19%;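 note: recombinant mutant TCR 2C K166C tagged with TAMRA read by polarization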
# SIAE primary: human SIAE inhibition, primary screen; Q9HAT2; SIAE FP-Rh probe binding, fluorescence polarization; AID 1053197; inhibition, % at 9.66 µM; 0.69% of 370,000 active;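 active = inhibition above a cutoff: mean of compounds within the control limits plus 3 SD of those, cut at about 17% in these data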
# TDP2 absorb: blocks human TDP2 phosphodiesterase activity | 0.34% of 370,000 active | inhibition, % at 12.8 µM | O95551 | recombinant TDP2, T5PNP hydrolysis, p-nitrophenol absorbance 415 nm;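 active = inhibition above the mean of all tested compounds plus 3 SD, set per campaign, cut at about 25% in these data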
#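 Test system: Human TDP2 enzyme | Reagent: 5 mM T5PNP | Compound dosing: 12.8 µM single point, 1% DMSO | Incubation: Enzyme reaction with compound for 2 h at 37 °C | Technique: p-Nitrophenol epi absorbance | Read-out: % inhibition relative to enzyme-containing and enzyme-free wells | Benchmarks: High control without enzyme, low control DMSO plus TDP2 | Replicates: Singlicate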
# HTRA1 inhibitor: blocks human HTRA1 serine peptidase; recombinant HTRA1, FP-rhodamine activity-based probe, fluorescence polarization; inhibition, % at 5.96 µM; 0.5% of 340,000 active; AID 504803; in the data active = inhibition above about 36%
# PAD4 FP inh: inhibitors of human PAD4. Q9UM07. AID 485272. inhibition, % at 6.36 µM. 0.41% of 330,000 active. recombinant PAD4, RCA probe fluorescence polarization;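 active = percent inhibition above a cutoff equal to the mean of all tested compounds plus 3 SD, cut at about 15% in these data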
# mABHD4 conf: ABHD4 (mouse) inhibition, FP confirmation | 55% of 1,800 active | inhibition, % at 8.92 µM | shares compounds with ABHD4 inh | purified mABHD4, FP-Rh probe fluorescence polarization;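 active = mean inhibition across replicates above the hit cutoff set in the primary screen, cut at about 30% in these data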
# A number is an active result; . = inactive; / = not tested or not shown.
SMILES,ABHD4 inh,TCR-CD3 inh,SIAE primary,TDP2 absorb,HTRA1 inhibitor,PAD4 FP inh,mABHD4 conf
Oc1ccc2ccccc2c1C=NNc1ccccn1,36,.,.,.,.,/,.
COc1cccc2c(NCc3ccccc3)nc(-n3c(N)nc4ccccc43)nc12,37,/,.,.,/,/,.
CC[C@@H](C)[C@H](CNC)NC[C@@H](Cc1cccc2ccccc12)NCCc1cccc(C(F)(F)F)c1,49.5,.,.,.,.,.,50.8
COc1ccc(CCCCCCOCc2ccccc2)cc1,.,.,.,.,.,.,/
COC(=O)c1cc2c(c3c4cc(OC)ccc4n(S(=O)(=O)c4ccc(OC)cc4)c13)C(=O)N(Cc1ccc(N(C)C)cc1)C2,.,.,.,.,/,/,/
COCCNc1c([N+](=O)[O-])c(=O)n(-c2ccccc2)c2ccccc12,.,.,.,.,.,.,/
CCCNc1c(F)c(F)c2c(C)c3ccccc3nc2c1F,50.8,.,.,.,50.9,.,44.5
COc1ccc(C(=O)Nc2c(C)csc2C(=O)O)cc1,.,.,.,.,/,.,/
Cc1ccc(N(CC(O)CN2CCCCC2)S(=O)(=O)c2ccccc2[N+](=O)[O-])cc1 (centres undefined),.,.,.,.,.,.,/
CCCCCCSc1ccc(-c2nc3ccccn3c2NCCCC)cc1,43.9,.,.,.,.,.,50.2
O=C(O)c1ccc(Nc2ccc(F)c(F)c2)c([N+](=O)[O-])c1,32,.,.,.,.,.,32
N/C(=N\OC(=O)COc1ccc2ccccc2c1Br)c1ccncc1,/,/,/,/,/,.,/
CCOC(=O)Cc1cc(=O)n2[nH]cc(-c3cccc(Br)c3)c2n1,32,.,.,.,.,.,.
CCOC(=O)C(Cc1ccccc1)c1ccnc2ncnn12 (centres undefined),.,.,.,.,.,.,/
OCC[C@@H]1C[C@@H](O)[C@H](O)[C@]2(OCCc3ccccc32)O1,.,.,.,.,.,.,/
COc1ccc(-c2nnc(CSc3nc4ccccc4c(=O)n3CC(C)C)o2)cc1OC,31,.,.,.,.,.,.
COc1ccc(CCC(=O)OCc2csc(CC(=O)Nc3ccccc3C)n2)cc1,35.7,.,.,.,.,.,.
CCN(CC)CCN(C(=O)c1ccc(C(=O)c2ccccc2)cc1)c1nc2cc3c(cc2s1)OCO3,.,.,.,.,.,.,/
CCCSc1ccc(-c2nn(-c3ccccc3)cc2/C=C(/C#N)C(=O)NCCCOC)cc1,.,.,.,.,.,.,/
CC(=O)C1CCC2C3CC=C4CC(SC(=N)N)CCC4(C)C3CCC12C (centres undefined),45.8,.,.,.,.,/,37.9
CNC(=S)NNC(=O)c1ccc(=O)n(Cc2ccc(Cl)cc2Cl)c1,.,.,.,.,.,.,/
O=C(Nc1cccc(Cl)c1Cl)c1csc([C@H]2C[C@H](O)[C@@H](CO)O2)n1,.,.,.,.,/,/,/
CC(C)(C)N(Cc1ccccc1)C(=O)c1cccs1,.,.,.,.,.,.,/
Cc1cccc(Nc2ccc(C(=O)O)cc2[N+](=O)[O-])c1C,37,.,.,.,.,.,30
CC(C)(C)n1cn[nH]c1=S,.,.,.,.,.,.,/
SMILES,ABHD4 inh,TCR-CD3 inh,SIAE primary,TDP2 absorb,HTRA1 inhibitor,PAD4 FP inh,mABHD4 conf
Cc1ccccc1NC(=O)Cc1nc(COC(=O)c2ccc(Cl)nc2)cs1,.,.,.,.,.,.,/
CCOc1ccc(Nc2ccc(C(=O)O)cc2[N+](=O)[O-])cc1,60,.,.,.,.,.,45
Cc1cc(N/N=C/c2ccc(F)cc2)nc(NCc2ccccc2)n1,.,.,.,.,/,.,/
CC1(C(=O)Nc2ccc3c(c2)OCCO3)CN(S(C)(=O)=O)CC(=O)N1CC(F)(F)F (centres undefined),.,.,.,.,/,/,/
O=C(NC1CCCCN(Cc2ccc(OC(F)(F)F)cc2)C1=O)c1ccc2ccccc2c1 (centres undefined),.,/,.,.,/,/,/
CCCc1c(O)nc(SCC(=O)N2CCCCC2)[nH]c1=O,.,.,.,.,.,.,/
COc1ccc(Br)cc1/C=C(\C(=O)O)c1ccc(S(=O)(=O)N2CCCC2)s1,29.6,.,.,.,.,.,.
CC1Oc2ccccc2C=C1/C=N/Nc1ccc(C(=O)O)cc1 (centres undefined),32,.,.,.,.,.,31
Cc1ccc2c(c1)c(N=Nc1cccc(C(=O)O)c1)c(O)n2C,31,.,.,.,.,.,45
COc1ccc(/C=C2/C(=O)N(c3c(F)c(F)c(F)c(F)c3F)N=C2C)cc1,.,.,.,.,.,.,/
Cc1ccc(S(=O)(=O)/N=C2\C=C(NS(=O)(=O)c3ccccc3)C(=O)c3ccccc32)c(C)c1,50,.,.,.,.,/,36
CN(C)c1ccc(O)c2c1CC1CC3C(N(C)C)C(=O)C(C(N)=O)=C(O)[C@@]3(O)C(=O)C1=C2O (some centres undefined),60,.,.,.,.,.,.
Nc1cc2c(cc1Br)[nH]c(=O)c1ccccc12,31,.,.,.,.,/,31
Cc1nc(NC(=O)COc2ccccc2)sc1C(=O)Nc1ccccc1,49,.,.,.,.,.,50
Nc1c(Cl)ncnc1N/N=C/c1ccccn1,54.2,.,.,.,/,.,53.8
CC(C(=O)O)N1C(=O)/C(=C/C=C/c2ccco2)SC1=S (centres undefined),37.1,.,.,.,.,.,.
O=C1/C(=C\c2ccco2)SC(=S)N1C1CCS(=O)(=O)C1 (centres undefined),35,.,.,.,/,.,.
COc1ccc(OCC(=O)Nc2nc3ccccc3[nH]2)cc1,39,.,.,.,.,.,39
O=c1ccc2nc3ccccc3sc-2c1,66,.,.,.,/,/,37
C[C@H](CO)N1C[C@H](C)[C@@H](CN(C)C(=O)CN2CCOCC2)Oc2cc(Br)ccc2S1(=O)=O,.,.,.,.,.,/,/
O=[N+]([O-])c1cccc(/C=N/n2cnnc2)c1O,.,.,.,.,.,.,/
Cc1ccc(/C=N/Nc2cc(C)nc(NCc3ccccc3)n2)cc1,33.6,.,.,.,.,.,59.8
N=c1c(C(=O)NC2CCCCC2)cc2c(=O)n3ccccc3nc2n1Cc1ccccc1,.,.,.,.,.,.,/
CSCC[C@H](NC(=O)[C@@H]1CSC2c3ccccc3C(=O)N21)C(=O)NCc1ccco1 (some centres undefined),.,.,.,.,.,.,/
Nc1ccc(S(=O)(=O)NC2=NCCCCC2)cc1,.,.,.,.,.,.,/
C/C(=N\Nc1cccc(C(=O)O)c1)c1ccc(Cl)s1,40,.,.,.,.,.,45
COc1ccc(-c2csc(Nc3ncccc3C)n2)cc1OC,.,.,.,.,.,.,/
